esBAF inh: SWI/SNF esBAF complex inhibition | mouse ES cells, Bmi1-luciferase knock-in reporter, 24 h; 100% = twice the neutral-well signal | reporter increase, % at 12.5 µM | hit rate 2% among 350,000; in the data active = activation above about 40%; inconclusive = no clear call, values can overlap the other calls;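 also: a rise in the Bmi1 reporter signal indicates esBAF inhibition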
Wnt act: activates Wnt/beta-catenin signaling in a reporter cell assay. AID 743398. activation, % at 9.35 µM. hit rate 1.2% among 300,000. activator, plate reader; in the data active = activation above about 30%, passing the limit was not always enough; inconclusive = no clear call, values can overlap the other calls
MITF act: activators of MITF-driven TRPM1 promoter activity in SK-MEL-5 cells | activation, % at 12.5 µM | AID 588334 | hit rate 0.75% among 300,000 | SK-MEL-5 TRPM1-promoter luciferase, 24 h; % of positive control, neutral wells = 0;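 active = mean activation of at least 80% with every replicate also reaching 80%; inconclusive = mean reaches 80% but some replicate falls short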
XiGFP reactiv: reactivates the inactive X chromosome in mouse fibroblasts; XiGFP mouse fibroblasts, % GFP-positive cells imaging, 3 d; cells co-treated with 5-aza-dC sensitizer; scaled so ellipticine positive control = 100%; activation, % at 7.58 µM; hit rate 0.055% among 360,000;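 active = mean normalized replicate activation at least 10% and every replicate at or above 10%; inconclusive = only one of the two criteria met; inactive = mean below 10% and not all replicates reach 10%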
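System: 68-5-11 XiGFP fibroblast line; Timing: 3 days compound exposure; Compound dosing: one concentration, pinned; Benchmarks: positive control ellipticine, 6 µM final; Buffer or medium: DMEM containing 5-aza-dC.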
Vif imaging: inhibitors of HIV Vif; HEK293T cells, Vif self-association by quenched fluorescence, imaging, 24 h; inhibition, % at 7.49 µM; hit rate 0.35% among 340,000; in the data active = inhibition above about 50%, passing the limit was not always enough; inconclusive = no clear call, values can overlap the other calls; inactive = below about 31%
A number is an active result; i = inactive; ? = inconclusive; nt = no result given. A selection: hits, their analogues and other compounds. The true share with any hit is near 2.6%.

SMILES	esBAF inh	Wnt act	MITF act	XiGFP reactiv	Vif imaging
O=C(CSc1ncnc2c1oc1ccccc12)c1cccs1	57	nt	?	nt	i
CC(=O)Nc1ccc(C(=O)N/N=C/c2ccc(F)cc2)cc1	nt	i	i	i	i
CCCn1nc2cc(C(=O)NCCc3ccc(C)cc3)ccc2c1OCC	i	i	i	i	i
O=C(Nc1ccc2c(c1)CCC2)c1cccs1	nt	55	i	i	i
NC(=N\N=Cc1ccccc1)/C(N)=N/N=Cc1ccccc1	49.7	i	nt	i	?
COc1ccc(-c2ccc3oc(-c4ccsc4)cc(=O)c3c2)cc1F	45	i	i	i	i
O=C(O)Cn1cnc2c(oc3ccccc32)c1=O	i	i	i	i	i
CO[C@@H]1CN(C)C(=O)c2ccc(NC(C)=O)cc2OC[C@H](C)N(C(=O)c2ccccn2)C[C@@H]1C	i	nt	nt	i	nt
COc1cccc(NC(=O)Nc2cc(C)ccc2OC)c1	nt	i	i	i	i
Cc1nnc(-c2ccccc2)[nH]c1=O	i	i	i	i	i
COC(=O)c1cc(Nc2cc(C)c3c(O)cccc3n2)cc(C(=O)OC)c1	i	i	i	i	i
O=c1c2c3c(sc2nc2n1N=C(c1cccs1)CS2)CCCC3	nt	nt	135	nt	i
Cc1ccccc1S(=O)(=O)NCC[C@@H]1CC[C@@H](NC(=O)C2CC2)[C@@H](CO)O1	i	nt	nt	i	nt
COc1cccc2sc3ccc(C#Cc4ccc(N)cc4)cc3c(=O)c12	61	37	102	i	i
Cc1ccc(S(=O)(=O)c2ccc([N+](=O)[O-])o2)cc1	nt	i	i	i	90
Cc1cc(OCc2cc(C(=O)N(C)C3CCOC3)no2)cc(C)c1Cl (centres undefined)	83.4	35.0	i	i	i
Cc1ccc(S(=O)(=O)N(C)C[C@H]2OCCCC[C@@H](C)Oc3ccc(NC(=O)Nc4ccccc4)cc3C(=O)N([C@@H](C)CO)C[C@H]2C)cc1	i	nt	nt	i	nt
Cc1nnc(SCc2c(Cl)cccc2Cl)s1	55	i	i	nt	i
Nc1nnc(SCC(=O)c2ccc3ccccc3c2)s1	52	nt	nt	nt	i
CN(C)C(=O)C[C@H]1CC[C@@H]2[C@H](COc3ccc(NC(=O)C4CC4)cc3C(=O)N2C)O1	i	nt	nt	i	nt
NC(=O)c1ccsc1NC(=O)COC(=O)c1ccccc1F	i	i	i	i	i
CN(C)c1cccc(C(=O)NNC(=O)CN2C(=O)C3CC=CCC3C2=O)c1 (centres undefined)	42	i	i	i	i
Nc1ccc(/C=C/C(=O)c2cccs2)cc1	68	i	i	i	?
C/C(=N\NC(=O)c1ccc2c(c1)OCO2)c1ccc(O)cc1	nt	i	i	i	i
CCc1nnc(NC(=O)CSc2nc3c(cc2C#N)CCC3)s1	i	69.9	i	nt	nt
SMILES	esBAF inh	Wnt act	MITF act	XiGFP reactiv	Vif imaging
Cc1ccc(-c2nnn(CC(=O)N(CC(=O)NCC3CCCO3)c3ccc(F)c(Cl)c3)n2)o1 (centres undefined)	nt	nt	i	nt	i
Cn1c(NCc2cccs2)nc2ccccc21	50	nt	i	nt	nt
O=C(Nc1ccc(Cl)cc1)C1C2CCCCC21 (centres undefined)	72	i	nt	i	i
Cc1ccnc(NC(=O)Cc2ccc(-c3ccccc3)cc2)c1	nt	i	i	i	i
CC(=O)Nc1nonc1NC(=O)c1ccc(C(C)(C)C)cc1	i	55	nt	nt	i
C[C@H]1CN([C@@H](C)CO)C(=O)Cc2cc(NC(=O)Nc3ccc(F)cc3)ccc2O[C@@H]1CN(C)Cc1ccc(C(F)(F)F)cc1	i	nt	nt	i	nt
Cc1nnc(SCC(=O)c2cc(C)n(-c3ccc4c(c3)OCO4)c2C)s1	70	i	i	nt	i
C[C@H]1CN([C@@H](C)CO)C(=O)c2cc(NS(=O)(=O)c3ccc(Cl)cc3)ccc2O[C@@H]1CN(C)C	i	nt	nt	i	nt
CCC(=O)Nc1ccc2c(c1)C(=O)N(C)[C@H]1CC[C@H](CC(=O)N3CCCCC3)O[C@@H]1CO2	i	nt	nt	i	nt
COc1ccc(NC(=O)c2oc3ccccc3c2NC(=O)C2CCCO2)cc1OC (centres undefined)	63.3	i	i	i	i
C[C@@H]1CN([C@H](C)CO)C(=O)c2cc(NC(=O)CCN3CCOCC3)ccc2O[C@H]1CN(C)C	i	nt	nt	i	nt
COc1ccc(CN2C3CCC2CC(NC(=O)c2cc(OC)c(OC)c(OC)c2)C3)cc1 (centres undefined)	i	i	i	i	63
CCc1nc(C)cn1S(=O)(=O)c1ccc(Br)cc1	i	51	i	i	i
CCOC(=O)c1c(Nc2ccc(OC)cc2)n[nH]c1C	nt	34	nt	i	nt
COc1ccc(NC(=O)c2ccc(=O)oc2)cc1	i	i	i	nt	i
CCOc1ccccc1N1CC(C(=O)NCCC2=CCCCC2)CC1=O (centres undefined)	46	i	i	i	i
Cc1csc(-c2coc3cc(O)cc(C)c3c2=O)n1	60.2	i	i	nt	i
CCOC(=O)c1ccc(CNC(=O)c2cc(COc3ccccc3SC)on2)o1	54.3	i	103.2	i	i
O=C(/C=C/c1ccc(OC2CSC2)cc1)c1ccccc1	?	39	i	nt	i
Cc1[nH]n(-c2cccc(Cl)c2)c(=O)c1C=NC12CN3CN(CN(C3)C1)C2	i	nt	i	nt	i
COc1ccc2c(CN3CCCCCCC3)cc(=O)oc2c1	48	i	nt	i	nt
COc1ccc(C(=O)COC(=O)c2n[nH]c3ccccc23)c(OC)c1	nt	i	96	i	i
CCc1ccc(C(=O)CCC(=O)Nc2ccc(OC)c(S(=O)(=O)N3CCCCC3)c2)cc1	i	56	i	i	nt
CN(C)C(=O)c1ccc(-c2ccc3c(c2)[C@@H]2[C@@H](CCN2C(=O)C2CCC2)[C@H](CO)N3C)cc1	i	nt	nt	i	nt
O=C(N/N=C/c1ccsc1)c1ccc2c(c1)OCO2	49	i	86	i	i
SMILES	esBAF inh	Wnt act	MITF act	XiGFP reactiv	Vif imaging
O=C(CCc1ccccc1)Nc1ccccc1[N+](=O)[O-]	nt	nt	i	i	i
C[C@H]1CN([C@@H](C)CO)C(=O)Cc2cc(NC(=O)Nc3ccccc3)ccc2O[C@@H]1CN(C)Cc1ccncc1	i	nt	nt	i	nt
O=S(=O)(Cc1nc2ccccc2s1)c1ccccc1	57	i	i	nt	i
Cc1ccc(S(=O)(=O)Nc2ccc3c(c2)CC(=O)N([C@H](C)CO)C[C@H](C)[C@H](CN(C)C(=O)NC(C)C)O3)cc1	i	nt	nt	i	nt
Nc1nc(-c2cc(-c3ccccc3)no2)cs1	i	46	88	i	i
COc1ccc(CN(C)C[C@@H]2Oc3c(NC(=O)Nc4c(C)noc4C)cccc3C(=O)N([C@H](C)CO)C[C@H]2C)cc1	i	nt	nt	i	nt
COc1cccc(NC(=O)N[C@@H]2C=C[C@@H](CC(=O)N3CCN(C)CC3)O[C@@H]2CO)c1	nt	nt	nt	i	nt
Cc1ccccc1CN1CCN(C(=O)c2cc(-c3ccncc3)nc3ccccc23)CC1	i	i	i	i	i
CCOC(=O)Oc1ccc2c(=O)c(Oc3cccc(C)c3)coc2c1	?	i	i	nt	i
CSc1nsc(SCC(=O)Nc2ccccc2)n1	i	i	i	i	i
